Assay results published in ChEMBL document CHEMBL1955795, “Efficient synthesis and biological evaluation of proximicins A, B and C” (Bioorg Med Chem, 2012).
Converted amounts (≈) assume the structure as drawn. The source made the active and inactive calls. The calls are words filed in the database; no cut-off is given here.

Legend:
[1] = system: Jurkat; experiment: Induction of apoptosis in human Jurkat 16 cells assessed as DNA fragments release from apoptotic nuclei at 50 ug/ml after 48 hrs by propidium iodide based flow cytometry analysis; assay type: functional, cell-based
Summary of the method: (§1)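 Cells grown in RPMI with 10% FCS and penicillin/streptomycin at 37 °C, 5% CO2. Plated in duplicate and treated 48 h with increasing concentrations. DNA released from apoptotic nuclei stained with propidium iodide. Percentage DNA fragmentation quantified by flow cytometry.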

[2] = system: Enterococcus faecalis; experiment: Antimicrobial activity against Enterococcus faecalis NCTC 12697 after 24 hrs by MTT assay; assay type: functional; details: NCTC 12697, 24 h
Summary of the method: (§2)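 Broth microdilution MIC in cation-adjusted Mueller-Hinton broth supplemented to 20 mg/L Ca2+ and 10 mg/L Mg2+. Strains grown on nutrient agar 24 h at 37 °C. Inoculum of 5 × 10⁵ cfu set in normal saline against a 0.5 McFarland standard. Plates incubated at 37 °C, then MTT (5 mg/mL methanolic, 20 µL) added for 20 min. MIC taken as the lowest concentration with no yellow-to-blue colour change.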

[3] = system: L1236; experiment: Induction of apoptosis in human L1236 cells assessed as DNA fragments release from apoptotic nuclei at 50 ug/ml after 48 hrs by propidium iodide based flow cytometry analysis; assay type: functional, cell-based; summary of the method: as §1
[4] = system: Escherichia coli; experiment: Antimicrobial activity against Escherichia coli NCTC 10418 after 24 hrs by MTT assay; assay type: functional; details: NCTC 10418, 24 h; summary of the method: as §2
[5] = Cytotoxicity against human U87MG cells after 48 hrs by MTT assay; assay type: functional, cell-based, U-87MG ATCC; details: U-87 MG
Summary of the method: (§3)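 U-87 MG cells in MEM and MDA-MB-231 cells in DMEM, each with 10% FBS, L-glutamine, non-essential amino acids and sodium pyruvate, kept at 5% CO2. Log-phase cells exposed to increasing drug concentrations for 24 h, then grown in fresh medium for a further 48 h. MTT added for 4 h, formazan dissolved in DMSO, absorbance read. Viability normalised to untreated wells after subtracting Triton-treated wells. IC50 derived.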

[6] = system: Staphylococcus aureus; experiment: Antimicrobial activity against Staphylococcus aureus SA 1199B over-expressing NorA MDR efflux pump after 24 hrs by MTT assay; assay type: functional
Summary of the method: (§4)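 Broth microdilution MIC in cation-adjusted Mueller-Hinton broth adjusted to 20 mg/L Ca²⁺ and 10 mg/L Mg²⁺. Strains grown on nutrient agar 24 h at 37 °C before testing. Inoculum of 5 × 10⁵ cfu prepared in normal saline against a 0.5 McFarland standard, added to wells and incubated at 37 °C. MTT (5 mg/mL methanolic solution) added for 20 min. Yellow-to-dark-blue colour change indicated growth. MIC = lowest concentration with no growth.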

[7] = system: Staphylococcus aureus; experiment: Antimicrobial activity against Staphylococcus aureus […] after 24 hrs by MTT assay; assay type: functional; summary of the method: as §4
[8] = system: Staphylococcus aureus; experiment: Antimicrobial activity against epidemic methicillin-resistant Staphylococcus aureus 15 after 24 hrs by MTT assay; assay type: functional; details: Staphylococcus aureus, 15, 24 h; summary of the method: as §4
[9] = system: MDA-MB-231; experiment: Cytotoxicity against human MDA-MB-231 cells after 48 hrs by MTT assay; assay type: functional, cell-based; details: MDA-MB-231, 48 h; summary of the method: as §3
[10] = system: Staphylococcus aureus; experiment: Antimicrobial activity against epidemic methicillin-resistant Staphylococcus aureus 16 after 24 hrs by MTT assay; assay type: functional; details: Staphylococcus aureus, 16, 24 h; summary of the method: as §4
[11] = system: Jurkat; experiment: Induction of apoptosis in human Jurkat 16 cells assessed as DNA fragments release from apoptotic nuclei after 48 hrs by propidium iodide based flow cytometry analysis; assay type: functional, cell-based; summary of the method: as §1
[12] = system: L1236; experiment: Induction of apoptosis in human L1236 cells assessed as DNA fragments release from apoptotic nuclei at 20 ug/ml after 24 hrs by propidium iodide based flow cytometry analysis; assay type: functional, cell-based
Summary of the method: (§5)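 Cells grown in RPMI with 10% FCS and penicillin/streptomycin at 37 °C, 5% CO2. Treated 24 h at 20 µg/mL. Apoptotic DNA fragmentation measured as propidium iodide fluorescence by flow cytometry, reported as percentage of degraded DNA.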

[13] = system: Jurkat; experiment: Induction of apoptosis in human Jurkat 16 cells assessed as DNA fragments release from apoptotic nuclei at 20 ug/ml after 24 hrs by propidium iodide based flow cytometry analysis; assay type: functional, cell-based; summary of the method: as §5

| Structure (SMILES) | Activity [1] | MIC [2] | Activity [3] | MIC [4] | IC50 [5] | MIC [6] | MIC [7] | MIC [8] | IC50 [9] | MIC [10] | Activity [11] | Activity [12] | Activity [13] |
| --- | --- | --- | --- | --- | --- | --- | --- | --- | --- | --- | --- | --- | --- |
| COC(=O)Nc1coc(C(=O)Nc2coc(C(=O)NCCc3c[nH]c4ccccc34)c2)c1 [PROXIMICIN C] | Active | > 128 µg/mL | inactive | > 128 µg/mL | 12.7 µg/mL (≈ 29.1 µM) | > 256 µg/mL | > 256 µg/mL | > 128 µg/mL | 11.4 µg/mL (≈ 26.1 µM) | > 256 µg/mL |  |  |  |
| Cn1cc(NC(=O)c2cc(NC(=O)CNC(=N)N)cn2C)cc1C(=O)NCCC(=N)N [NETROPSIN] |  |  |  |  |  | 16 µg/mL (≈ 37.2 µM) | 64 µg/mL (≈ 149 µM) |  |  | 128 µg/mL (≈ 297 µM) |  |  |  |
| COC(=O)Nc1coc(C(=O)Nc2coc(C(=O)NCCc3ccc(O)cc3)c2)c1 [PROXIMICIN B] |  | 4 µg/mL (≈ 9.68 µM) |  | > 128 µg/mL |  | 4 µg/mL (≈ 9.68 µM) | 8 µg/mL (≈ 19.4 µM) | 8 µg/mL (≈ 19.4 µM) |  | 8 µg/mL (≈ 19.4 µM) | Dose-dependent effect | Active | Active |
| CN(C)[C@@H]1C(O)=C(C(N)=O)C(=O)[C@@]2(O)C(O)=C3C(=O)c4c(O)cccc4[C@@](C)(O)[C@H]3C[C@@H]12 [TETRACYCLINE] |  | 4 µg/mL (≈ 9 µM) |  | 0.12 µg/mL (≈ 0.27 µM) |  | 0.25 µg/mL (≈ 0.563 µM) | 0.5 µg/mL (≈ 1.13 µM) | 0.12 µg/mL (≈ 0.27 µM) |  | 0.5 µg/mL (≈ 1.13 µM) |  |  |  |
